# In ChEMBL document CHEMBL1287802, “Convergent synthesis of fluorescence-labeled probes of Annonaceous acetogenins and visualization of their cell distribution” (Bioorg Med Chem, 2010):
# Key:
# Type in all cases: functional
# [1] = Growth inhibition of human HBC4 cells after 48 hrs by sulforhodamine B assay; conditions: HBC4, 48 h
# Outline: (§1)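 Tested in the JFCR39 panel of 39 human cancer cell lines. Cells were exposed to compound for 48 h, and growth was measured as the change in total cellular protein by sulforhodamine B colorimetry. GI50 (molar concentration for 50% growth inhibition) was calculated by a previously reported method. Fingerprints were plotted as log differences of each line's GI50 from the panel mean.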
# [2] = Growth inhibition of human BSY1 cells after 48 hrs by sulforhodamine B assay; conditions: BSY-1, 48 h; outline: as §1
# [3] = Growth inhibition of human HBC5 cells after 48 hrs by sulforhodamine B assay; conditions: HBC5, 48 h; outline: as §1
# MCF7 = assay: Growth inhibition of human MCF7 cells after 48 hrs by sulforhodamine B assay; conditions: MCF7, 48 h; outline: as §1
# [4] = Growth inhibition of human MDA-MB-23 cells after 48 hrs by sulforhodamine B assay; conditions: MDA-MB-23, 48 h, read-out: pGI50 (converted); outline: as §1
# U-251 = assay: Growth inhibition of human U251 cells after 48 hrs by sulforhodamine B assay; conditions: U-251, 48 h; outline: as §1
# SF-268 = assay: Growth inhibition of human SF268 cells after 48 hrs by sulforhodamine B assay; conditions: SF-268, 48 h; outline: as §1
# SF-295 = assay: Growth inhibition of human SF295 cells after 48 hrs by sulforhodamine B assay; conditions: SF-295, 48 h; outline: as §1
# SF-539 = assay: Growth inhibition of human SF539 cells after 48 hrs by sulforhodamine B assay; conditions: SF-539, 48 h; outline: as §1
# SNB-75 = assay: Growth inhibition of human SNB75 cells after 48 hrs by sulforhodamine B assay; conditions: SNB-75, 48 h; outline: as §1
# SNB-78 = assay: Growth inhibition of human SNB78 cells after 48 hrs by sulforhodamine B assay; conditions: SNB-78, 48 h; outline: as §1
# HCC 2998 = assay: Growth inhibition of human HCC2998 cells after 48 hrs by sulforhodamine B assay; conditions: HCC 2998, 48 h, read-out: pGI50 (converted); outline: as §1
# KM12 = assay: Growth inhibition of human KM12 cells after 48 hrs by sulforhodamine B assay; conditions: KM12, 48 h; outline: as §1
# HT-29 = assay: Growth inhibition of human HT-29 cells after 48 hrs by sulforhodamine B assay; conditions: HT-29, 48 h; outline: as §1
# NCI-H23 = assay: Growth inhibition of human NCI-H23 cells after 48 hrs by sulforhodamine B assay; conditions: NCI-H23, 48 h; outline: as §1
# NCI-H226 = assay: Growth inhibition of human NCI-H226 cells after 48 hrs by sulforhodamine B assay; conditions: NCI-H226, 48 h; outline: as §1
# NCI-H522 = assay: Growth inhibition of human NCI-H522 cells after 48 hrs by sulforhodamine B assay; conditions: NCI-H522, 48 h; outline: as §1
# NCI-H460 = assay: Growth inhibition of human NCI-H460 cells after 48 hrs by sulforhodamine B assay; conditions: NCI-H460, 48 h; outline: as §1
# A549 = assay: Growth inhibition of human A549 cells after 48 hrs by sulforhodamine B assay; conditions: A549, 48 h; outline: as §1
# DMS-273 = assay: Growth inhibition of human DMS273 cells after 48 hrs by sulforhodamine B assay; conditions: DMS-273, 48 h; outline: as §1
# DMS-114 = assay: Growth inhibition of human DMS114 cells after 48 hrs by sulforhodamine B assay; conditions: DMS-114, 48 h; outline: as §1
# LOX IMVI = assay: Growth inhibition of human LOXIMVI cells after 48 hrs by sulforhodamine B assay; outline: as §1
# OVCAR-3 = assay: Growth inhibition of human OVCAR-3 cells after 48 hrs by sulforhodamine B assay; conditions: OVCAR-3, 48 h; outline: as §1
# OVCAR-4 = assay: Growth inhibition of human OVCAR4 cells after 48 hrs by sulforhodamine B assay; conditions: OVCAR-4, 48 h; outline: as §1
# OVCAR-5 = assay: Growth inhibition of human OVCAR5 cells after 48 hrs by sulforhodamine B assay; conditions: OVCAR-5, 48 h; outline: as §1
# OVCAR-8 = assay: Growth inhibition of human OVCAR8 cells after 48 hrs by sulforhodamine B assay; conditions: OVCAR-8, 48 h; outline: as §1
# SK-OV-3 = assay: Growth inhibition of human SKOV3 cells after 48 hrs by sulforhodamine B assay; conditions: SK-OV-3, 48 h; outline: as §1
# [5] = Growth inhibition of human RXF631L cells after 48 hrs by sulforhodamine B assay; conditions: RXF 631, 48 h; outline: as §1
# ACHN = assay: Growth inhibition of human ACHN cells after 48 hrs by sulforhodamine B assay; outline: as §1
# St-4 = assay: Growth inhibition of human St-4 cells after 48 hrs by sulforhodamine B assay; conditions: St-4, 48 h; outline: as §1
# [6] = Growth inhibition of human MKN1 cells after 48 hrs by sulforhodamine B assay; conditions: MKN-1, 48 h; outline: as §1
# MKN-7 = assay: Growth inhibition of human MKN7 cells after 48 hrs by sulforhodamine B assay; conditions: MKN-7, 48 h; outline: as §1
# MKN-28 = assay: Growth inhibition of human MKN28 cells after 48 hrs by sulforhodamine B assay; conditions: MKN-28, 48 h; outline: as §1
# MKN-45 = assay: Growth inhibition of human MKN45 cells after 48 hrs by sulforhodamine B assay; conditions: MKN-45, 48 h; outline: as §1
# MKN-74 = assay: Growth inhibition of human MKN74 cells after 48 hrs by sulforhodamine B assay; conditions: MKN-74, 48 h; outline: as §1
# DU-145 = assay: Growth inhibition of human DU145 cells after 48 hrs by sulforhodamine B assay; conditions: DU-145, 48 h, read-out: pGI50 (converted); outline: as §1
# PC-3 = assay: Growth inhibition of human PC3 cells after 48 hrs by sulforhodamine B assay; conditions: PC-3, 48 h; outline: as §1
# HCT-15 = assay: Growth inhibition of human HCT15 cells after 48 hrs by sulforhodamine B assay; conditions: HCT-15, 48 h; outline: as §1
# HCT-116 = assay: Growth inhibition of human HCT116 cells after 48 hrs by sulforhodamine B assay; conditions: HCT-116, 48 h; outline: as §1
smiles,measurement,setting,value
CCCCCCCCCCCC[C@@H](O)[C@H]1CC[C@H]([C@H](O)CCCCCCCCCCCCC2=C[C@H](C)OC2=O)O1 [REL-SOLAMIN],GI50,[1],> 100 µM
same,GI50,[2],> 100 µM
same,GI50,[3],> 100 µM
same,GI50,MCF7,70.8 µM
same,GI50,[4],> 100 µM
same,GI50,U-251,> 100 µM
same,GI50,SF-268,> 100 µM
same,GI50,SF-295,> 100 µM
same,GI50,SF-539,> 100 µM
same,GI50,SNB-75,> 100 µM
same,GI50,SNB-78,> 100 µM
same,GI50,HCC 2998,> 100 µM
same,GI50,KM12,> 100 µM
same,GI50,HT-29,> 100 µM
same,GI50,NCI-H23,72.4 µM
same,GI50,NCI-H226,> 100 µM
same,GI50,NCI-H522,57.5 µM
same,GI50,NCI-H460,> 100 µM
same,GI50,A549,> 100 µM
same,GI50,DMS-273,> 100 µM
same,GI50,DMS-114,4.37 µM
same,GI50,LOX IMVI,29.5 µM
same,GI50,OVCAR-3,> 100 µM
same,GI50,OVCAR-4,> 100 µM
same,GI50,OVCAR-5,> 100 µM
same,GI50,OVCAR-8,> 100 µM
same,GI50,SK-OV-3,> 100 µM
same,GI50,[5],> 100 µM
same,GI50,ACHN,> 100 µM
same,GI50,St-4,> 100 µM
same,GI50,[6],> 100 µM
same,GI50,MKN-7,12.9 µM
same,GI50,MKN-28,14.1 µM
same,GI50,MKN-45,> 100 µM
same,GI50,MKN-74,> 100 µM
same,GI50,DU-145,> 100 µM
same,GI50,PC-3,> 100 µM
same,GI50,HCT-15,> 100 µM
same,GI50,HCT-116,> 100 µM
